≈ marks a conversion by molar mass, not a printed value.
Key:
Staphylococcus aureus [1] = assay: Bacteriostatic activity against Staphylococcus aureus ATCC 6538 at 10 ppm concentration; + =Positive; type: functional, organism-based
How it was run: (§1)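 S. aureus was inoculated at 10⁷/mL into 10 mL nutrient broth with 10 ppm compound. Those tubes were centrifuged (10000g, 10 min), resuspended in sterile diluent and streaked onto nutrient agar. Colonies after 48 h at 30 °C meant bacteriostatic; none meant bactericidal.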

Staphylococcus aureus [2] = assay: Bacteriostatic activity against Staphylococcus aureus ATCC 6538 at 10 ppm concentration; x=Effective; type: functional, organism-based; how it was run: as §1
Staphylococcus aureus [3] = assay: Minimum inhibitory concentration against staphylococcus aureus ATCC 6538; type: functional
How it was run: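 Agar dilution: 1% stocks in 95% ethanol or water, serially diluted into nutrient agar (pH 6.8) to 1000, 100, 10 and 1 ppm. Plates were dried 30 min at 37 °C and spotted with ten drops of 24-h nutrient broth culture. Incubation was 48 h at 37 °C, in duplicate, with hexachlorophene as standard. MIC was the lowest level with no growth of any inoculum on either dish.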

Staphylococcus aureus [4] = assay: Bactericidal activity against Staphylococcus aureus ATCC 6538 at 10 ppm concentration; - = Negative; type: functional, organism-based; how it was run: as §1
Staphylococcus aureus [5] = assay: Bactericidal activity against Staphylococcus aureus ATCC 6538 at >10 ppm concentration; - = Negative; type: functional, organism-based
Staphylococcus aureus [6] = assay: Bacteriostatic activity against Staphylococcus aureus ATCC 6538 at >10 ppm concentration; - = Negative; type: functional, organism-based
Bacillus cereus [7] = assay: Activity at 10 ppm against Bacillus cereus NRRL 3711; d=A few resistant colonies grew; type: functional, organism-based
How it was run: (§2)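 Gram-positive panel on nutrient agar containing compound at 10, 1.0 and 0.1 ppm, duplicate plates. Six 15-µL drops per species, each holding 10⁷ vegetative cells (10⁶ for L. plantarum). Hexachlorophene and no-compound plates were run alongside. Plates were incubated 5 days at 30 °C and scored for growth. MIC was taken as the lowest level with no colonies on either plate.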

[8] = test system: Lactiplantibacillus plantarum; assay: Activity at 10 ppm against Lactobacillus plantarum; x=Effective; type: functional, organism-based; how it was run: as §2
Staphylococcus aureus [9] = assay: Bactericidal activity against Staphylococcus aureus ATCC 6538 at 10 ppm concentration; -=Negative; type: functional, organism-based; how it was run: as §1
Staphylococcus aureus [10] = assay: Activity at 10 ppm against Staphylococcus aureus ATCC 6538; x=Effective; type: functional, organism-based
Bacillus cereus [11] = assay: Activity at 1 ppm against Bacillus cereus NRRL 3711; x=Effective; type: functional, organism-based; how it was run: as §2
[12] = test system: Lactiplantibacillus plantarum; assay: Activity at 1 ppm against Lactobacillus plantarum; x=Effective; type: functional, organism-based; how it was run: as §2
Staphylococcus aureus [13] = assay: Bacteriostatic activity against Staphylococcus aureus ATCC 6538 at 1 ppm concentration; + =Positive; type: functional, organism-based
Enterococcus faecalis [14] = assay: Activity against Streptococcus faecalis; xe=S. faecalis was inhibited at 10 p.p.m. but not at 1 ppm; type: functional, organism-based; how it was run: as §2
Staphylococcus aureus [15] = assay: Activity at 1 ppm against Staphylococcus aureus ATCC 6538; x=Effective; type: functional, organism-based
Staphylococcus aureus [16] = assay: Bactericidal activity against Staphylococcus aureus ATCC 6538 at 1 ppm concentration; - = Negative; type: functional, organism-based
Staphylococcus aureus [17] = assay: Bacteriostatic activity against Staphylococcus aureus ATCC 6538 at 10 ppm concentration; - = Negative; type: functional, organism-based; how it was run: as §1
Enterococcus faecalis [18] = assay: Activity at 10 ppm against Streptococcus faecalis; x=Effective; type: functional, organism-based; how it was run: as §2
Bacillus cereus [19] = assay: Activity at 10 ppm against Bacillus cereus NRRL 3711;* = Effective; type: functional, organism-based; how it was run: as §2
[20] = test system: Lactiplantibacillus plantarum; assay: Activity at 10 ppm against Lactobacillus plantarum;* = Effective; type: functional, organism-based; how it was run: as §2
Staphylococcus aureus [21] = assay: Activity at 10 ppm against Staphylococcus aureus ATCC 6538;* = Effective; type: functional, organism-based
Bacillus cereus [22] = assay: Activity at 10 ppm against Bacillus cereus NRRL 3711; x=Effective; type: functional, organism-based; how it was run: as §2
Enterococcus faecalis [23] = assay: Activity at 1 ppm against Streptococcus faecalis; x=Effective; type: functional, organism-based; how it was run: as §2
Staphylococcus aureus [24] = assay: Bactericidal activity against Staphylococcus aureus ATCC 6538 at 1 ppm concentration; + =Positive; type: functional, organism-based
Staphylococcus aureus [25] = assay: Bactericidal activity against Staphylococcus aureus ATCC 6538 at 10 ppm concentration; + =Positive; type: functional, organism-based; how it was run: as §1

Row | MIC (Staphylococcus aureus [3]) [µg/mL] | SMILES | Activity (Staphylococcus aureus [1]) | Activity (Staphylococcus aureus [4]) | Activity [8] | Activity (Staphylococcus aureus [10]) | Activity (Enterococcus faecalis [18]) | also measured
1 | 1 (≈ 3.24 µM) | CCCCCCCCCC(=O)Nc1cc([N+](=O)[O-])ccc1O | Negative | Negative |  |  |  | Activity (Staphylococcus aureus [2]): Concentration effective
2 | 1 (≈ 3.52 µM) | CCCCCCCCC(=O)Nc1cc(Cl)ccc1O |  |  |  |  |  | Activity (Staphylococcus aureus [5]): Negative; Activity (Staphylococcus aureus [6]): Negative
3 | 1 (≈ 3.2 µM) | CCCCCCCCC(=O)Nc1ccc(Cl)c([N+](=O)[O-])c1 | Negative | Negative | Concentration effective |  |  | Activity (Bacillus cereus [7]): A few resistant colonies grew
4 | 1 (≈ 3.47 µM) | CCCCCCCC(=O)Nc1ccc(Cl)c(Cl)c1 | Negative |  | Concentration effective | Concentration effective |  | Activity (Bacillus cereus [7]): A few resistant colonies grew; Activity (Staphylococcus aureus [9]): Negative
5 | 1 (≈ 3.26 µM) | C=C(CCCCCCC)C(=O)Nc1cc([N+](=O)[O-])ccc1O |  |  |  |  |  | Activity (Bacillus cereus [11]): Concentration effective; Activity [12]: Concentration effective; Activity (Staphylococcus aureus [13]): Negative; Activity (Enterococcus faecalis [14]): Inhibited at 10ppm but not at 1ppm; Activity (Staphylococcus aureus [15]): Concentration effective; Activity (Staphylococcus aureus [16]): Negative
6 | 1 (≈ 2.71 µM) | CCCCc1ccc(S(=O)(=O)Nc2ccc(Cl)c([N+](=O)[O-])c2)cc1 |  | Negative | Concentration effective |  | Concentration effective | Activity (Staphylococcus aureus [17]): Negative
7 | 1 (≈ 3.47 µM) | CCCCCCCC(=O)Nc1cc(Cl)cc(Cl)c1 | Negative | Negative |  |  |  | Activity (Bacillus cereus [19]): Concentration effective; Activity [20]: Concentration effective; Activity (Staphylococcus aureus [21]): Concentration effective
8 | 1 (≈ 3.35 µM) | CCCCCCCC(=O)Nc1ccc(Cl)c([N+](=O)[O-])c1 |  | Negative | Concentration effective |  |  | Activity (Bacillus cereus [22]): Concentration effective; Activity (Staphylococcus aureus [17]): Negative
9 | 1 (≈ 3.57 µM) | CCCCCCCC(=O)Nc1cc([N+](=O)[O-])ccc1O |  | Negative | Concentration effective | Concentration effective | Concentration effective | Activity (Bacillus cereus [22]): Concentration effective; Activity (Staphylococcus aureus [1]; Bacteria): Negative
10 | 1 (≈ 3.12 µM) | C=C(CCCCCCCC)C(=O)Nc1cc([N+](=O)[O-])ccc1O |  |  |  |  |  | Activity (Bacillus cereus [11]): Concentration effective; Activity [12]: Concentration effective; Activity (Staphylococcus aureus [13]): Positive; Activity (Enterococcus faecalis [23]): Concentration effective; Activity (Staphylococcus aureus [15]): Concentration effective; Activity (Staphylococcus aureus [24]): Positive
11 | 1 (≈ 3.42 µM) | C=C(CCCCCC)C(=O)Nc1cc([N+](=O)[O-])ccc1O | Negative | Negative | Concentration effective | Concentration effective | Concentration effective | Activity (Bacillus cereus [22]): Concentration effective
12 | 1 (≈ 2.9 µM) | CCCc1ccc(S(=O)(=O)Nc2ccc(Cl)c(Cl)c2)cc1 |  |  | Concentration effective |  | Concentration effective | Activity (Staphylococcus aureus [17]): Negative; Activity (Staphylococcus aureus [25]): Negative
13 | 1 (≈ 3.49 µM) | C=C(CCCCC)C(=O)Nc1cc(Cl)cc(Cl)c1 | Negative | Negative | Concentration effective | Concentration effective |  | Activity (Bacillus cereus [7]): A few resistant colonies grew

From ChEMBL document CHEMBL1122485, “Antibacterially active substituted anilides of carboxylic and sulfonic acids” (1983)
